Bioassay records deposited in PubChem by several laboratories.
hERG rescue = hERG (human) protection from proarrhythmic block; Q12809; CHO-hERG, FluxOR thallium flux, dofetilide IC70 present; activation (rescue from dofetilide block), less the hit threshold, % at 10 µM; 0.51% of 310,000 active;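 active = activation above the mean of controls blocked by dofetilide plus 5 SD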;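 also: thallium influx through hERG after potassium depolarization seen as dye fluorescence rise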
AI-2 QS modul = Vibrio harveyi AI-2 quorum sensing modulation. Vibrio harveyi JMH597 AI-2 luminescence/OD600 ratio, 9 h; stronger effect = lower value; strain lacks LuxN and CqsS sensors; 0 = neutral-control median. activity change, % at 7.5 µM. 0.4% of 300,000 active. AID 2094; in the data active = activity change below about -75%, passing the limit was not always enough; inconclusive = no clear call, values can overlap the other calls;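 also: luminescence divided by OD600 gain over 9 h not by final OD600 alone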
KCNQ1 block = human KCNQ1 channel inhibition | 1.3% of 310,000 active | AID 2642 | CHO-K1 KCNQ1, FluxOR thallium flux fluorescence; stronger effect = higher value | B-score at 10 µM;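 active = compounds whose thallium flux B-score, printed positive for inhibition, exceeds three library SD while starting fluorescence stays within three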;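 also: channel opened by potassium depolarization with thallium stimulus after 20 min compound exposure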
SUMO Mot1 rescue = blocks SUMOylation pathway, rescuing yeast Mot1-301 growth; 1% of 320,000 active; AID 2716; growth rescue, % at 18.8 µM; S. cerevisiae Mot1-301 growth rescue, ATP luminescence, 38.5C; percent above DMSO median, 100 means doubled;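 active = every valid replicate shows activation above 250% relative to neutral control wells; inactive = the rest, any valid replicate at or below 250%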
KCNQ1 pot = human KCNQ1 channel potentiation or activation; CHO-K1 KCNQ1, thallium flux FluxOR fluorescence; stronger effect = higher value; 0.35% of 310,000 active; P51787; B-score at 10 µM;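 active = fluorescence ratio B-score, a plate-corrected score, at least three library SD, with initial intensity B-score within 5 SD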
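Assay system: CHO-K1 cells stably expressing KCNQ1; Medium: assay buffer with matched DMSO; Also added: K+/Tl+ depolarizing stimulus; Dosing: single dose; Timing: dye 90 min, compound 20 min, room temperature; Measured by: kinetic FluxOR thallium fluorescence, 10-s 1-Hz baseline, 110-s post-stimulus read; Read-out: peak-minus-minimum fluorescence over initial fluorescence, negative-control normalized, B-scored.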
KCC2 mod = modulators of human KCC2 chloride dependent transport; KCC2 cells, thallium flux FluoZin-2 fluorescence; B-score of Tl+ flux slope (higher = more flux/activation; lower = inhibition) at 10 µM; 2.2% of 190,000 active; AID 1456;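 active = thallium flux slope and its plate-corrected score both differing from the plate sample mean at a set confidence after two filtering rounds, in either direction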;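 also: slope of fluorescence scaled to starting intensity during 10 to 20 s after thallium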
KCC2 secondary = KCC2 (human) modulation, secondary assay. shares compounds with KCC2 mod. HEK293-KCC2, thallium flux, FluoZin2 fluorescence; stronger effect = higher value. normalised thallium flux (F/F0 slope) at 10 µM. 15% of 3,700 active;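 active = thallium flux slope above the same plate's solvent-only control mean plus 3 SD; inconclusive = the two replicate wells disagree; inactive = no significant difference from solvent-only control wells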
KCC2 bumet counter = thallium flux persisting under bumetanide in KCC2 cells, counter-screen secondary assay. shares compounds with KCC2 mod. HEK293-KCC2 + bumetanide/ouabain, thallium flux FluoZin2; stronger effect = higher value. normalized thallium flux at 10 µM. 49% of 3,700 active. AID 1714;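 active = thallium entry rate above the same plate's blocked-transporter control wells by more than 3 SD; inconclusive = the two repeat wells disagree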;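 also: raw slope of fluorescence over initial fluorescence between 10 and 20 s after thallium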
KCC2 sec2 = KCC2 (human) modulation, second secondary assay. normalized thallium flux at 10 µM. AID 1715. HEK293-KCC2, thallium flux FluoZin2 fluorescence; actives lie on both sides; F/F0 rise rate, 10–20 s post-thallium. shares compounds with KCC2 mod. 23% of 3,700 active;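 active = thallium flux slope more than 3 SD above or below the plate's solvent-only control mean, mostly below; inconclusive = the two repeat wells disagreed; inactive = no significant shift from solvent-only controls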
HEK293 Tl flux = counter-screen for KCC2 modulators: effect in parental HEK293 cells; shares compounds with KCC2 mod; thallium flux FluoZin2, ouabain; baseline-ratio fluorescence slope, 10–20 s after thallium; thallium flux rate (normalised fluorescence) at 10 µM; 46% of 3,700 active; AID 1716;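 active = thallium flux rate significantly above the same plate's solvent-only control wells, beyond their mean plus 3 SD; inconclusive = the two replicate wells gave conflicting results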
KCC2 ouabain = confirmation of human KCC2 modulators with ouabain. shares compounds with KCC2 mod. HEK293-KCC2, thallium flux FluoZin2 fluorescence; bidirectional: low = inhibitor, high = activator. raw Tl+ flux slope (below DMSO = inhibition, above = activation) at 10 µM. 48% of 3,700 active;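 active = thallium flux slope beyond 3 SD from same-plate DMSO control mean in most replicates, usually higher, sometimes lower; inconclusive = repeat tests gave conflicting results; inactive = no significant difference from controls in most replicates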;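 also: slope of initial-normalized fluorescence between seconds 10 and 20 after thallium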
HEK counter2 = parental HEK flux effect, counter-screen 2. 33% of 3,700 active. thallium flux slope at 10 µM. shares compounds with KCC2 mod. HEK293 parental, thallium flux FluoZin-2 fluorescence slope. AID 1718;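 active = thallium flux slope above the same plate's solvent-control mean plus 3 SD in both duplicate wells; inconclusive = duplicate wells that disagreed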;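 also: run without ouabain in cells lacking the KCC2 cotransporter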
Of the large screens only hits and unclear results are named; the others gave an inactive call (follow-up assays come after a bar, where shown). In the library only some 4.2% were active in any assay of this set; here they are far more common.

Cc1cc(C)cc(NC(=O)C(OC(=O)c2sccc2C)c2ccccc2)c1 (configuration not stated)	none
O=C(Cn1nc(C(F)(F)F)c2c1CCC2)N1CCN(c2ccccc2)CC1	none (no result: KCC2 mod) | KCC2 secondary inactive | KCC2 bumet counter inactive | KCC2 sec2 inactive | HEK293 Tl flux inactive | KCC2 ouabain 0.0161 | HEK counter2 inactive
CCc1ccc(-c2cc(C)no2)cc1S(=O)(=O)N1CCCN(Cc2ccc(F)cc2)C1	none (no result: KCC2 mod)
O=C(CSc1nnc(COc2ccccc2Cl)o1)NC(=O)NCc1ccco1	none
CC1CCCCC1NC(=S)NC(=O)c1cccs1 (configuration not stated)	hERG rescue 5.2, KCNQ1 pot 20, KCC2 mod 117 | KCC2 secondary 0.0272 | KCC2 bumet counter 0.14 | KCC2 sec2 inactive | HEK293 Tl flux 0.0578 | KCC2 ouabain 0.0639 | HEK counter2 0.0175
COc1cc(C)nc(NC(=S)N(C)C(=O)c2ccccc2)n1	KCC2 mod 6.2 | KCC2 secondary inactive | KCC2 bumet counter 0.019 | KCC2 sec2 inactive | HEK293 Tl flux 0.01 | KCC2 ouabain inactive | HEK counter2 0.012
CC(=O)C[C@H]1c2ccccc2S(=O)(=O)N1c1ccccc1	none (no result: KCC2 mod)
COc1ccc(Cl)cc1NC(=O)CN(C)C(=O)c1ccc(OCc2ccccc2)c(OC)c1	none (no result: KCC2 mod)
COC(=O)CN1C(=O)C2(C(C#N)=C(N)Oc3c2c(C)nn3-c2ccccc2)c2ccccc21 (configuration not stated)	KCC2 mod 3.9 | KCC2 secondary inactive | KCC2 bumet counter 0.0057 | KCC2 sec2 inactive | HEK293 Tl flux inactive | KCC2 ouabain inactive | HEK counter2 inactive
COc1cccc2sc(Nc3nnc(-c4ccccc4Cl)o3)nc12	hERG rescue 8.7, KCNQ1 pot 15, KCC2 mod 79.6 | KCC2 secondary 0.0439 | KCC2 bumet counter 0.129 | KCC2 sec2 0.0994 | HEK293 Tl flux inconclusive | KCC2 ouabain 0.103 | HEK counter2 0.113
CC(=O)c1sc(-c2ccc(F)cc2)cc1NS(=O)(=O)c1ccc(C)cc1	KCC2 mod 9.96 | KCC2 secondary inactive | KCC2 bumet counter inactive | KCC2 sec2 inactive | HEK293 Tl flux inactive | KCC2 ouabain inactive | HEK counter2 inactive
O=C(CSc1n[nH]c(=O)n1-c1ccccc1)N1CCOCC1	none (no result: KCC2 mod)
Cc1ccc(C(=O)NC(=S)N2CCCC2)cc1	none (no result: KCC2 mod)
CCOCCCNC(=O)CCN1C(=O)c2ccccc2Sc2ncccc21	none (no result: KCC2 mod)
N#C/C(=C(/O)c1ccccc1F)c1nc2cc(C(F)(F)F)ccc2s1	none
CCOC(=O)CNC(=S)N(CCCN1CCN(C)CC1)Cc1cccs1	none (no result: KCC2 mod)
CN(Cc1ccccc1)C(=O)COC(=O)c1cc(NS(=O)(=O)c2cccs2)ccc1O	KCC2 mod -3.5 | KCC2 secondary inactive | KCC2 bumet counter inactive | KCC2 sec2 0.022 | HEK293 Tl flux inactive | KCC2 ouabain inactive | HEK counter2 inactive
CCc1nccn1CCC(=O)NC1CC(C)(C)Cc2c1cnn2-c1cccc(F)c1 (configuration not stated)	none (no result: KCC2 mod)
CC(C)Cn1c(SCC(=O)Nc2cccc(S(N)(=O)=O)c2)nc2ccccc2c1=O	KCC2 mod 5.71 (no result: SUMO Mot1 rescue) | KCC2 secondary inactive | KCC2 bumet counter 0.0176 | KCC2 sec2 inactive | HEK293 Tl flux 0.0095 | KCC2 ouabain inconclusive | HEK counter2 0.0106
Cc1cc(-c2ccccc2)c(C#N)c(=S)[nH]1	KCC2 mod 6.95 | KCC2 secondary 0.0171 | KCC2 bumet counter 0.0283 | KCC2 sec2 inactive | HEK293 Tl flux 0.0162 | KCC2 ouabain inactive | HEK counter2 0.012
CN(C)CCCNC(=S)N(CCCN(C)C)Cc1cc2cc3c(cc2[nH]c1=O)OCO3	none (no result: KCC2 mod)
COCCNC(=O)CN1C(=O)/C(=C/c2ccccc2)Oc2ccc(C(C)(C)C)cc21	none (no result: KCC2 mod)
CN1C(=O)/C(=C/c2ccccc2OCc2cccc(F)c2)NC1=S	none (no result: KCC2 mod)
Cc1ccc(-c2csc(NC(=O)CCNC(=O)c3ccccc3Cl)n2)cc1	KCC2 mod -3.8 | KCC2 secondary inactive | KCC2 bumet counter inactive | KCC2 sec2 inconclusive | HEK293 Tl flux inactive | KCC2 ouabain inconclusive | HEK counter2 inactive
O=S(=O)(Cc1ccccc1)NCCc1cccc(Cl)c1	none (no result: KCC2 mod)
CCOC(=O)c1ccc(CNC(=O)CCC(=O)O)cc1	none (no result: KCC2 mod) | KCC2 secondary inactive | KCC2 bumet counter inactive | KCC2 sec2 inactive | HEK293 Tl flux inactive | KCC2 ouabain inactive | HEK counter2 inactive
CSc1ccccc1NC(=S)N/N=C/c1cccn1Cc1ccc(F)cc1	KCC2 mod 4.14 | KCC2 secondary inactive | KCC2 bumet counter 0.0106 | KCC2 sec2 inactive | HEK293 Tl flux 0.0106 | KCC2 ouabain inactive | HEK counter2 0.0135
COc1ccccc1NC(=O)c1ccc(NC(=O)CSc2nc(N)cc(=O)[nH]2)cc1	none (no result: hERG rescue, AI-2 QS modul, KCNQ1 block, KCNQ1 pot, KCC2 mod)
Cc1nc2nc[nH]n2c(=O)c1NS(=O)(=O)c1ccc(F)cc1	none
C/C(=N\NC(=O)c1ccc([N+](=O)[O-])c(C)c1)c1ccccc1Cl	KCC2 mod 12.2 | KCC2 secondary inconclusive | KCC2 bumet counter 0.0465 | KCC2 sec2 inactive | HEK293 Tl flux inconclusive | KCC2 ouabain 0.0412 | HEK counter2 inconclusive
CN1/C(=C/C(=O)c2nc(S(C)(=O)=O)ncc2Cl)C(C)(C)c2ccccc21	KCNQ1 block 6, KCC2 mod -7.2 | KCC2 secondary inactive | KCC2 bumet counter inconclusive | KCC2 sec2 0.022 | HEK293 Tl flux inconclusive | KCC2 ouabain 0.013 | HEK counter2 inactive
CCc1ccc(Nc2nnc(SCC(=O)Nc3cccc(S(=O)(=O)NC4=NCCCCC4)c3)s2)cc1	KCC2 mod -7.4 | KCC2 secondary inactive | KCC2 bumet counter 0.0078 | KCC2 sec2 0.026 | HEK293 Tl flux inactive | KCC2 ouabain 0.011 | HEK counter2 inactive
CCCNC(=S)N1CCC(NC(=O)C2CCCCC2)CC1	none
